Screening results from PubChem.
OX1R antag-1 – OX1R (human) antagonism | 330,000 compounds, 1.8% hits | O43613 | inhibition, % at 6.6 µM | OX1R-expressing cells, FRET antagonist read-out; in the data active = inhibition mostly above about 38%, no sharp cut-off; inactive = mostly below about 40%;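 also: 0% = agonist challenge alone and 100% = reference antagonist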
TAAR1 ag – agonists of human TAAR1; Q96RJ0; 360,000 compounds, 0.99% hits; CHO RD-HGA16 TAAR1, Fluo-8 calcium fluorescence; vehicle wells 0%, saturating PEA agonist 100%; activation, % at 3 µM;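 active = activation above the mean activation of all test compounds in the run plus 3 SD, cut at about 38% in these data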
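test system = CHO RD-HGA16 cells carrying human TAAR1 plus Gα16 | schedule = 17-24 h seeding, 75 min 37 °C dye, 30 min RT | compound dosing = 3 µM single concentration | control set = DMSO and PEA EC100 | replicates = n 1 | signal = Fluo-8 fluorescence, 5 s baseline then 140 s kinetic read | measure = percent activation vs PEA EC100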
GPR7 antagonist – antagonists of human GPR7 (neuropeptides B/W receptor 1) | 290,000 compounds, 1.1% hits | inhibition, % at 4.4 µM | P48145 | GPR7-expressing cells, fluorescence antagonist assay; in the data active = inhibition above about 16%, passing the limit was not always enough;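 also: cells stimulated with the agonist NPW; 0% = agonist with vehicle and 100% = vehicle without agonist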
Target sequence (P48145 whole entry, looked up): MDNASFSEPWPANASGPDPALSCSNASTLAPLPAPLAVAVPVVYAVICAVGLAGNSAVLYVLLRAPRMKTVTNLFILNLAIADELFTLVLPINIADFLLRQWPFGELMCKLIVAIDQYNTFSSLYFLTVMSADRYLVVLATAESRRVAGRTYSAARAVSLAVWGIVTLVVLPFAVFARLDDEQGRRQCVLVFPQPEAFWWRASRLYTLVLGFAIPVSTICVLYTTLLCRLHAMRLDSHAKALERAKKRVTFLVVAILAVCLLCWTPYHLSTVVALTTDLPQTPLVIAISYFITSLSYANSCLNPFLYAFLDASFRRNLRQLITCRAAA
TAAR1 antagonist – antagonists of human TAAR1 | Q96RJ0 | 360,000 compounds, 1.5% hits | CHO RD-HGA16 TAAR1, Fluo-8 calcium fluorescence, antagonist | inhibition, % at 3 µM | AID 624466;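 active = inhibition above a per-plate cutoff, the mean inhibition of test compounds on that plate plus 3 SD, cut at about 49% in these data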;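 also: 0% = DMSO plus EC80 beta-PEA response and 100% = DMSO alone without agonist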
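Test system: CHO RD-HGA16 cells bearing hTAAR1 | Reagent: β-PEA, EC80 | Compound dosing: 3 µM, single point | Schedule: Dye loading 75 min at 37 °C, then 30 min room temperature | Signal: Calcium fluorescence with Fluo-8 | Evaluation: Percent inhibition of PEA-evoked calcium signal, max/basal emission ratio | Control set: DMSO-only wells and EC80 β-PEA-stimulated wells | Repeats: Singlicate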
CHO parental Ca – counter-screen: ATP calcium response change in parental CHO cells | parental CHO-K1, ATP-induced calcium, Fluo-8 fluorescence | inhibition, % at 5.6 µM | 330,000 compounds, 0.63% hits;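 active = inhibition above that plate's mean sample inhibition plus 3 SD, cut at about 26% in these data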;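 also: 0% = ATP-challenged DMSO wells and 100% = DMSO wells without ATP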
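Material: Parental CHO cells | Reagent: ATP | Compound dosing: Single nominal dose of 5.6 µM per compound | Detection: Intracellular calcium via Fluo-8 no-wash fluorescent dye | Read-out: % inhibition of ATP-induced calcium mobilization | Benchmarks: Low control ATP plus DMSO, high control DMSO only | Replicates: Singlicate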
OX1R antag-2 – blocks the human orexin 1 receptor | CHO/OX1R cells, Fluo-8 calcium fluorescence, orexin A | inhibition, % at 5 µM | 330,000 compounds, 0.43% hits | AID 434989;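 active = inhibition above its plate's threshold, mean inhibition of all tested compounds on the plate plus 3 SD, cut at about 37% in these data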;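 also: 0% = orexin A challenge wells and 100% = SB-334867-A antagonist wells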
nonsel antag count – nonselective antagonist in TAAR1 antagonist counter-screen; 2,400 compounds, 77% hits; shares compounds with TAAR1 antagonist; inhibition, % at 3 µM; counterscreen cell line, calcium fluorescence, antagonist mode; in the data active = inhibition above about 22%;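 also: CHO-Ga16 host cells stimulated with ATP at an EC80 level; 0% = agonist EC80 plus vehicle and 100% = vehicle without agonist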
TAAR1 antag conf – confirmation of human TAAR1 antagonists; shares compounds with TAAR1 antagonist; TAAR1-expressing cells, fluorescence antagonist read-out; AID 651785; inhibition, % at 3 µM; 2,400 compounds, 40% hits; in the data active = inhibition above about 49%;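 also: CHO-Ga16 host cells challenged with agonist PEA near its EC80; 0% = agonist at EC80 plus vehicle and 100% = vehicle with no agonist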
Ga16 ag counter – counter-screen for TAAR1 antagonists: nonselective Ga16 agonists | shares compounds with TAAR1 antagonist | Ga16-expressing cells, calcium fluorescence, agonist counterscreen | activation, % at 3 µM | 2,400 compounds, 18% hits | AID 651953; in the data active = activation above about 12%;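 also: 0% = vehicle wells and 100% = saturating stimulus response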
TAAR1 ag count – activates human TAAR1 in antagonist counter-screen | activation, % at 3 µM | 2,400 compounds, 2% hits | shares compounds with TAAR1 antagonist | AID 651955 | hTAAR1 cell line, fluorescence activation, agonist mode; in the data active = activation above about 37%;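 also: CHO cells stably expressing TAAR1 with calcium dye readout; 0% = DMSO vehicle and 100% = full agonist response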
* hit, by the source's call; . = no result shown. A selection: hits, their analogues and other compounds. The true share with any hit is near 4.6%.

SMILES | OX1R antag-1 | TAAR1 ag | GPR7 antagonist | TAAR1 antagonist | CHO parental Ca | OX1R antag-2 | nonsel antag count | TAAR1 antag conf | Ga16 ag counter | TAAR1 ag count
COc1ccnc(Oc2ccc(F)cc2)c1C(=O)N/C=N/OCc1ccc(F)cc1Cl | 22.1 | 31.0 | -8.2 | 75.7* | -11.3 | -17.4 | 40.8* | 60.6* | 14.3* | 16.4
Cc1ccc(-c2csc(N3CCN(CCCn4c(-c5ccncc5)nc5ccccc54)CC3)n2)cc1 | 12.9 | 11.4 | 4.2 | 55.5* | -40.1 | -40.5 | 24.7* | 46.6 | 4.4 | 1.0
COc1ccc(CC(=O)N2CC(C)CC(C)C2)cc1OC (centres undefined) | 7.5 | -0.4 | 2.9 | 23.4 | -8.2 | -17.3 | . | . | . | .
COc1ccc2oc(C(=O)OC(C)C(=O)N(C)c3ccccc3)c(C)c2c1 (centres undefined) | 37.5 | -0.1 | . | -6.7 | 1.7 | -23.1 | . | . | . | .
O=C(CCCSCCCC(=O)NN=Cc1ccccc1)NN=Cc1ccccc1 | . | 22.3 | . | 66.4* | . | . | 43.0* | 55.6* | 10.4 | 43.6*
COc1ccc(-c2noc3c2-c2nc(-c4ccc(Br)cc4)sc2CC3)cc1 | 23.1 | 2.8 | . | -3.8 | 4.0 | -26.1 | . | . | . | .
CCOc1ccc2[nH]c(C(=O)N/N=C/c3ccc(OC)cc3)cc2c1 | . | 8.5 | 20.5 | 70.3* | . | . | 22.3* | 55.0* | 8.2 | 4.8
CCOc1ccc(CNCc2ccc(C(=O)O)cc2)cc1OC | -0.1 | 4.8 | -7.5 | -3.2 | -14.9 | -14.5 | . | . | . | .
Cc1ccc(-c2csc(N3CCC[C@@H]3C(=O)NCCn3c(-c4ccncc4)nc4ccccc43)n2)cc1 | 33.4 | 24.5 | -6.0 | 62.4* | -49.0 | -34.6 | 26.1* | 49.5* | 10.1 | 10.2
CCOc1cc(/C=C(/C#N)c2nc3ccccc3[nH]2)ccc1Oc1ccc([N+](=O)[O-])cn1 | 25.0 | 15.0 | -4.6 | 64.6* | -7.9 | -5.2 | 54.2* | 65.6* | 9.8 | 6.9
O=C(CCCOc1ccc(Cl)cc1Cl)N1CCCc2ccccc21 | 10.5 | 5.9 | 8.0 | 49.9* | -42.1 | -29.1 | 14.0 | 12.2 | 0.4 | -0.8
O=[N+]([O-])c1ccc2c(c1)nc1n2CCCCC1 | 14.7 | 0.7 | -11.4 | 12.6 | 5.2 | -4.1 | . | . | . | .
CC(=O)c1nnn(-c2cccc([N+](=O)[O-])c2)c1C | 30.3 | 1.6 | 0.4 | -2.2 | -2.6 | -15.6 | . | . | . | .
O=C(COc1ccc(Cl)cc1)Nc1nc(-c2cccs2)cs1 | 42.4 | 19.1 | -3.0 | 68.5* | -7.8 | -5.5 | 22.6* | 32.4 | 3.0 | 0.9
COc1cc(/C=N/NC(=O)c2ccc(-n3cccc3)cc2)ccc1O | 11.7 | 4.1 | -12.1 | 34.2 | -6.5 | -19.8 | . | . | . | .
O=C(c1ccc(Br)o1)N(Cc1ccccc1)Cc1ccccc1 | 23.9 | 16.1 | -13.3 | 49.8* | -29.6 | -51.4 | 12.5 | 13.7 | 0.7 | -0.2
O=C(CSc1ncn[nH]1)Nc1cccc(S(=O)(=O)N2CCCCCC2)c1 | 19.4 | 4.3 | 4.0 | -3.4 | -16.5 | -3.1 | . | . | . | .
CC(C)CN1C(=O)NC(NC(=O)c2cccs2)(C(F)(F)F)C1=O (centres undefined) | 3.7 | -2.4 | -4.5 | 6.3 | -5.6 | -12.0 | . | . | . | .
COc1ccccc1Nc1ncc(C(=O)N2CCN(Cc3ccc(OC)c(OC)c3OC)CC2)c2ccccc12 | 11.5 | 9.2 | -2.0 | 70.7* | -8.8 | -36.7 | 26.7* | 45.0 | 4.7 | 4.3
CN(Cc1ccon1)Cc1cn[nH]c1-c1ccc(-c2ccccc2)cc1 | 13.6 | 10.2 | -3.7 | 14.7 | -6.1 | -17.1 | . | . | . | .
